The values that follow come from ChEMBL document CHEMBL3272330, “Synthesis and antimineralocorticoid activities of some 7alpha-cyano and 7alpha-alkoxycarbonylamino steroidal spirolactones” (1976).

Active and inactive are the calls of the source. The calls are words filed in the database; no cut-off is given here.

In test [1] the test system is Rattus norvegicus. Put plainly: In vivo inhibition of deoxycorticosterone acetate-induced urinary electrolyte effect in sc dosed adrenalectomized rat measured over 4 hrs. Format: functional, Urine. Put shortly:
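Groups of four adrenalectomized rats (150-200 g) were pretreated sc with 12 µg deoxycorticosterone acetate plus 2.5 ml isotonic saline, then dosed subcutaneously with test compound. The assay ran 4 h. MED (mg/rat) is the dose giving 50% inhibition of the DCA-induced increase in urinary Na/K ratio.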

Test [2] concerns Rattus norvegicus. Put plainly: In vivo inhibition of deoxycorticosterone acetate-induced urinary electrolyte effect in ig dosed adrenalectomized rat measured over 4 hrs. Format: functional, Urine. The gist of the method:
(§1)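 Adrenalectomized rats (150-200 g) in groups of four each received 12 µg deoxycorticosterone acetate and 2.5 ml isotonic saline sc before intragastric test compound, with 2.4 mg/rat as the standard level. Urine was collected over 4 h. The value is the median effective dose (mg/rat) giving 50% inhibition of the DCA-induced rise in urinary Na/K ratio.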

The test system of test [3] is Rattus norvegicus. Put plainly: In vivo inhibition of deoxycorticosterone acetate-induced urinary electrolyte effect in po dosed adrenalectomized rat measured over 4 hrs. Format: functional, organism-based. The following applies: Urine. Put shortly:
as §1

As for `C[C@]12CC[C@H]3[C@@H]([C@H](C#N)CC4=CC(=O)CC[C@@H]43)[C@@H]1CC[C@@]21CCC(=O)O1`, the MED50 is given as 1.3 mg in the test with Rattus norvegicus [1] and greater than 2.4 mg with Rattus norvegicus [2].
On to `C[C@]12C=CC(=O)C=C1C[C@@H](C#N)[C@@H]1[C@@H]2CC[C@@]2(C)[C@H]1CC[C@@]21CCC(=O)O1`, for which the MED50 in the test on Rattus norvegicus [1] is reported as 2.3 mg; in the test with Rattus norvegicus [2] it was greater than 2.4 mg. Moreover, the inhibition entry in the test with Rattus norvegicus [3] is “inactive”.
With `C[C@]12CCC(=O)C=C1C[C@@H](C#N)[C@@H]1[C@@H]2CC[C@@]2(C)[C@H]1CC[C@@]21CCC(=O)O1`, the figures for the MED50 in the test on Rattus norvegicus [1] and in the test with Rattus norvegicus [2] were 0.39 mg and greater than 2.4 mg, respectively.
In the case of `COC(=O)N[C@@H]1CC2=CC(=O)CC[C@]2(C)[C@H]2CC[C@@]3(C)[C@@H](CC[C@@]34CCC(=O)O4)[C@H]12`, the MED50 was 0.79 mg in the test on Rattus norvegicus [1] and 2 mg with Rattus norvegicus [2].
Compound `C[C@]12CCC(=O)C=C1C[C@@H](C#N)[C@@H]1[C@@H]2CC[C@@]2(C)[C@H]1CC[C@@]2(O)CCC(=O)[O-].[K+]` displayed an MED50 in the test on Rattus norvegicus [2] of 2.3 mg. The inhibition entry in the test with Rattus norvegicus [3] was “inactive”.
For the compound `CCOC(=O)N[C@@H]1CC2=CC(=O)CC[C@]2(C)[C@H]2CC[C@@]3(C)[C@@H](CC[C@@]34CCC(=O)O4)[C@H]12`, the MED50 in the test with Rattus norvegicus [1] and in the test on Rattus norvegicus [2] was greater than 2.4 mg throughout.
On to `C[C@]12CCC(=O)C=C1C[C@@H](N=C=O)[C@@H]1[C@@H]2CC[C@@]2(C)[C@H]1CC[C@@]21CCC(=O)O1`, for which the MED50 in the test on Rattus norvegicus [1] and in the test with Rattus norvegicus [2] was greater than 2.4 mg in each case.
